According to publication PMC10413622 (Nuclear medicine and biology, 2022):
pIC50: −log10 of the molar value. “Also recorded” adds a separate entry of the source.

Assays:
[1] = In vitro human plasma stability of radiotracer; assay type: in vitro ADME; settings: 37 °C, HPLC
Method in brief: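 Formulated radiotracer (46 μCi) was mixed into human plasma, with aliquots held at 37 °C. Aliquots were quenched at 0, 5, 15, 30 and 60 min with ice-cold MeCN and centrifuged at 12,500g for 10 min. Supernatant went to radio-HPLC (C18, 70–95% MeCN with 0.1% TFA over 15 min). Controls of tracer without plasma were run at 0 and 60 min.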

[2] = Stability of radiotracer in formulation; assay type: physicochemical
[3] = Dynamic PET/CT imaging in mice; assay type: in vivo, mouse
Method in brief: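 Subjects were female C57BL/6 wild-type mice aged 3 months and one male P2Y12R total-KO mouse (C57BL/6 background, 11 months), under isoflurane (2–3.5% induction, 1–2.5% maintenance). Tracer was given by tail vein at 300 μCi, formulated in saline with 10% ethanol. Imaging was 60 min list-mode dynamic PET (4×15 s, 4×1 min, 11×5 min), OSEM-3D with scatter and attenuation correction, then CT. ROIs were applied to dynamic data to give TACs in %ID/g.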

[4] = MicroPET imaging in rhesus macaque; assay type: in vivo; settings: rhesus macaque n = 1, i.v. bolus, 60 min dynamic scan
Method in brief: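 One mature female rhesus monkey (9.36 kg) was anaesthetised with Telazol, intubated, and maintained on isoflurane, with a hind-limb venous catheter and head secured. Tracer 4.90 mCi was given as a bolus over 1 min. The brain was imaged for 60 min (5×1, 2×2.5, 2×5, 4×10 min frames), with attenuation and scatter correction and 3D MAP reconstruction. A whole-brain volumetric ROI drawn on the summed image gave the TAC.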

[5] = mouse, in vivo, 1 h
[6] = Microsome stability assay; assay type: in vitro ADME, mouse; settings: 1 μM test compound, NADPH, 37 °C
Method in brief: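 Mouse liver microsomes in 100 mM K₃PO₄ pH 7.4 with 10 mM MgCl₂ and 1 μM test compound were pre-incubated 10 min at 37 °C. Reactions were started with 1 mM NADPH. They were quenched at 0, 10, 20 and 40 min with stop solution in acetonitrile, centrifuged at 4000g for 20 min, diluted in 0.1% formic acid and quantified by LC-MS/MS.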

[7] = system: P2Y12R; settings: read-out: IC50 (affinity); cited from earlier work
[8] = determined at pH 6.8; cited from earlier work
[9] = system: other purinergic receptors; settings: cited from earlier work
[10] = system: Caco-2 cells; assay: Caco-2 permeability assay; assay type: in vitro ADME; settings: 10 μM, pH 7.4, 2 h
Method in brief: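 Caco-2 cells grown in DMEM under 5% CO₂, seeded at 5 × 10⁵/well on polycarbonate filter inserts and differentiated 21 ± 4 days. Test compound at 10 μM final in HBSS with 25 mM HEPES, pH 7.4, 37 °C, added donor side. A→B and B→A runs were done with and without elacridar. Receiver was sampled over 2 h and donor at 0 and 2 h, then analysed by LC-MS/MS. Papp = […]/(A × C₀,donor) × 10⁶.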

[11] = mice, i.v., 5 min post injection

Row | Structure (SMILES) | loss of parent / radio-metabolites in human plasma ([1]; 0-60 min incubation) | intact tracer after incubation in human serum ([1]; 60 min incubation) | intact tracer after incubation in formulation ([2]; 90 min in formulation (saline with 10% ethanol)) | time stable in formulation and resistant to radiolysis ([2]; post end-of-synthesis) | CNS uptake in P2Y12R knockout mouse (PET) ([3]; P2Y12R total KO male mouse n = 1, 60 min dynamic scan) | brain uptake (PET) [3, 11] | liver uptake (PET) [3, 11] | brain peak uptake (PET) ([3]; naïve wild-type mice n = 3, i.v., 15 s post injection) | peak brain uptake (PET) [4] | ex vivo biodistribution, blood [5] | ex vivo biodistribution, brain [5] | ex vivo biodistribution, liver [5] | half-life in mouse liver microsomes [6] | pIC50 [7] | logD [8] | selectivity for P2Y12R over other purinergic receptors [9] | Caco-2 efflux ratio BA/AB [10] | Caco-2 apparent permeability AB ([10]; A→B)
1 | CCOC(=O)c1cc([11C]#N)c(N2CCC(C(=O)NS(=O)(=O)Cc3ccccc3)CC2)nc1C [[^11C]AZD1283] | no loss of parent or detection of radio-metabolites; also recorded: no loss of parent tracer or appearance of radio-metabolites | > 99% | > 99% | > 90 min | no CNS uptake | 0.55 ± 0.37 %ID/g | 58.28 ± 18.75 %ID/g | 3.46 ± 2.0 %ID/g | 0.37 SUV | 0.9% ± 0.40 %ID/g | 0.02% ± 0.01 %ID/g | 106 ± 29.70 %ID/g |  |  |  |  |  | 
2 | CCOC(=O)c1cc(C#N)c(N2CCC(C(=O)NS(=O)(=O)Cc3ccccc3)CC2)nc1C [AZD1283] |  |  |  |  |  |  |  |  |  |  |  |  | 37 min | 7.96 | 2.8 | selective for P2Y12R over other purinergic receptors | 5.3 | 4.48
